Molecular target: T1, Signal transducer and activator of transcription 1-alpha/beta (Homo sapiens, UniProt P42224)
T1 sequence (P42224 whole entry): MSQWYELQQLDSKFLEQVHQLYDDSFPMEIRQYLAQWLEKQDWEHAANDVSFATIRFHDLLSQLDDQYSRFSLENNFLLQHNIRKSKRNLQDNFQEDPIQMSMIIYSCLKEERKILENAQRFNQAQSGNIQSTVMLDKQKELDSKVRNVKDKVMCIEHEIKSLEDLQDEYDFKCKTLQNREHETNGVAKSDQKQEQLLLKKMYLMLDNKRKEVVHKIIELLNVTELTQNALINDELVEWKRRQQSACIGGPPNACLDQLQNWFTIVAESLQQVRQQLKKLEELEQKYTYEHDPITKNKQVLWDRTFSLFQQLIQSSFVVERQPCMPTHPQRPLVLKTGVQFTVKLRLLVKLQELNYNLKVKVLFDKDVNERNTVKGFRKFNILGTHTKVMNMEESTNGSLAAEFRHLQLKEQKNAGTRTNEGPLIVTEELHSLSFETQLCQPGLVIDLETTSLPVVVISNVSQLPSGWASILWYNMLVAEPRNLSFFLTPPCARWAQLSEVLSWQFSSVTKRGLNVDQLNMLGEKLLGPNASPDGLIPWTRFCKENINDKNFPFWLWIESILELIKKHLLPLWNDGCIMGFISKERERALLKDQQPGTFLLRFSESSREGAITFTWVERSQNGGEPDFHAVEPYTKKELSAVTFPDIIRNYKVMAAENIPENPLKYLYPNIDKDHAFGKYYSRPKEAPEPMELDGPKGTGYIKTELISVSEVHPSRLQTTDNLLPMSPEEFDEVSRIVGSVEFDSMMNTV
Assay: Inhibition of IFN-gamma-induced STAT1 transcriptional activity in human HepG2 cells by luciferase reporter gene assay
Summary of the method: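 STAT1-dependent luciferase reporter assay in HepG2 cells with IFN-γ stimulation; mean ± SD of at least three independent experiments.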

Row | SMILES | IC50 [nM]
1 | CCCC(C)Oc1ccc(C(=O)Nc2ccc3nc(SCC(=O)N[C@@H](C)c4ccccc4)sc3c2)c(OC)c1C (some centres not stated) | 350
2 | CCCC(C)Oc1ccc(C(=O)Nc2ccc3nc(SCC(=O)N[C@@H](C)c4ccc(OC)cc4)sc3c2)c(OC)c1C (some centres not stated) | 320
